Jurkat tox 60K: reduces viability or proliferation of Jurkat cells; AID 463; Jurkat E6.1 viability, ATP luminescence, 48 h; hit rate 1.2% among 56,000; inhibition, % at 4 µM;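 active means inhibition above the mean inhibition of all tested compounds plus 3 SD, cut at about 28% in these data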
HUVEC inhibit: inhibitors of human endothelial cell proliferation; HUVEC proliferation, CellTiter-Glo luminescence, 72 h; stronger effect = lower value; viability, % at 10 µM (by protocol); hit rate 1.1% among 86,000; AID 648;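 active means viability at or below 30%; inactive means viability above 30%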
F-actin modifier: alters cytoskeleton assembly in HUVEC cells; hit rate 0.18% among 91,000; inhibition, % at 2 µM; HUVEC TNFa F-actin phalloidin imaging, high content;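 active means inhibition above the batch mean plus 3 SD and confirmed as a hit by visual image inspection, cut at about 30% in these data, passing the limit was not always enough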
Fibroblast inh: blocks proliferation of human lung fibroblasts | hit rate 1.1% among 85,000 | LL 47 human lung fibroblast viability, ATP luminescence; stronger effect = lower value | AID 719 | viability, % at 10 µM;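 active means viability at or below 50% in the single dose screen; inactive means viability above 50%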;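 further: compound exposure lasted 72 h before the ATP readout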
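Test system: LL 47 human lung fibroblasts / Incubation: 72 h compound exposure at 37 °C after overnight plating / Technique: luminescent ATP detection, CellTiter-Glo / Compound dosing: 0.1% DMSO in all compound wells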
H69AR inhibit: blocks growth of human H69AR lung tumor cells; viability, % at 10 µM; H69AR lung tumor viability, ATP luminescence, 72 h; stronger effect = lower value; hit rate 6% among 85,000;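 active means viability at or below 40%; inactive means viability above 40%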;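 further: multidrug resistant small cell line overexpressing MRP-1 efflux transporter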
Pyk2 oligo antag: antagonists of human Pyk2 oligomerization. Q14289. Q293 cells, Pyk2 FERM NanoBiT luminescence; stronger effect = lower value. z-score (the deposit names both 25 µM and 10 µM). hit rate 0.83% among 99,000. AID 1347419;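 active means Z-score of -3 or lower, scaled per plate to the spread of control and sample wells; inactive means z-score above -3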;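 further: negative z-score means lost luminescence so less FERM oligomerization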
Of the large screens only hits and unclear results are named; the others gave an inactive call. The list is not random: actives were taken first. Their share in the collection is about 6%.

O=C(NCCCN1CCOCC1)[C@@H]1CSC2c3ccccc3C(=O)N21 (some centres undefined)	none
O=S(=O)(c1ccc(Br)c2nsnc12)N1CCOCC1	none (no result: HUVEC inhibit, F-actin modifier, Fibroblast inh, H69AR inhibit, Pyk2 oligo antag)
COc1cc(NC(=O)C2CCCN(S(=O)(=O)c3cccc4nsnc34)C2)cc(OC)c1 (centres undefined)	none (no result: HUVEC inhibit, Fibroblast inh, H69AR inhibit)
COC(=O)c1c(NC(=O)c2ccco2)sc(C(=O)Nc2ccc(F)cc2)c1C	H69AR inhibit 3.6
CCCOc1ccc(C(=O)C(c2ccccc2)N2CCOCC2)cc1 (centres undefined)	none (no result: F-actin modifier)
CCCCn1c(SCC(=O)Nc2cc(C)on2)nc2ccccc2c1=O	none
COc1ccc(C(NC(C)=O)c2ccc3cccnc3c2O)c(OC)c1 (centres undefined)	Jurkat tox 60K 86, HUVEC inhibit 2.4, Fibroblast inh 15, H69AR inhibit 0.9 (no result: F-actin modifier)
NS(=O)(=O)c1ccc(CCNC(=O)Nc2ccc(Cl)c(Cl)c2)cc1	H69AR inhibit 19 (no result: Jurkat tox 60K)
Oc1ccccc1-c1cc(-c2ccccc2Cl)[nH]n1	HUVEC inhibit 25.0, H69AR inhibit 22.1
Nc1ccc2nc(-c3ccc(Cl)cc3)[nH]c2c1	H69AR inhibit 17 (no result: Pyk2 oligo antag)
N#CC(c1ccc(F)cc1)c1ccc(C(=O)c2ccc(F)cc2)cc1 (centres undefined)	none (no result: Jurkat tox 60K)
CC(Nc1nc(N2CCN(S(C)(=O)=O)CC2)nc2ccccc12)c1ccccc1 (centres undefined)	HUVEC inhibit 14
O=C(/C=C/c1ccco1)NC(=S)Nc1cccc(-c2nc3ccccc3o2)c1	none (no result: Jurkat tox 60K, HUVEC inhibit, Fibroblast inh, H69AR inhibit)
CSC1=C(C#N)C(c2ccc(Cl)cc2)C2=C(CC(C)(C)CC2=O)N1 (centres undefined)	Jurkat tox 60K 36, Pyk2 oligo antag -3.1 (no result: F-actin modifier)
Cc1cc(C)c(C#N)c(SCC2COc3ccccc3O2)n1 (centres undefined)	Pyk2 oligo antag -3.3 (no result: HUVEC inhibit, Fibroblast inh, H69AR inhibit)
O=C(O)c1cc(N2C(=O)C3CC=CCC3C2=O)ccc1NCc1cccnc1 (centres undefined)	none (no result: Jurkat tox 60K, HUVEC inhibit, Fibroblast inh, H69AR inhibit)
CCN(CC)c1ccc(C(=O)n2cnc3ccccc32)cc1	H69AR inhibit 21 (no result: F-actin modifier)
CCOc1ccc(-n2c(N)c(-c3nc4ccccc4[nH]3)sc2=S)cc1	H69AR inhibit 22 (no result: Jurkat tox 60K, F-actin modifier)
COc1ccc(OCc2nnc3n2N=C(c2ccc(OC)cc2)CS3)cc1	H69AR inhibit 30 (no result: F-actin modifier, Pyk2 oligo antag)
Cc1ccc(-c2nnn(CC(=O)N(Cc3cccs3)C(C(=O)NC3CCCCC3)c3ccco3)n2)o1 (centres undefined)	H69AR inhibit 19 (no result: Jurkat tox 60K)
CC1CCN(C(=O)C2(NC(=O)Nc3cccc(F)c3)CCCCC2)CC1	none (no result: Jurkat tox 60K)
Cc1cc(NC(=O)CSc2nc3c(sc4ccccc43)c(=O)n2CCCN2CCOCC2)n[nH]1	Fibroblast inh 39, H69AR inhibit 33 (no result: Jurkat tox 60K)
CCOC(=O)c1nnn(-c2nonc2-n2cccc2)c1CCl	HUVEC inhibit 3.3, Fibroblast inh 35, H69AR inhibit 1.5 (no result: Jurkat tox 60K)
CCCC(=O)Nc1ccc(-c2nc3cc(C)c(C)cc3o2)c(O)c1	none
O=C(NC1CCCCC1)C(c1ccc2ncccc2c1)N(Cc1ccccc1)C(=O)c1ccc2c(c1)OCCO2 (centres undefined)	none (no result: Jurkat tox 60K, HUVEC inhibit, Fibroblast inh, H69AR inhibit)
N#Cc1ccccc1Sc1ccccc1C(=O)Nc1ccccc1	none (no result: Jurkat tox 60K, HUVEC inhibit, Fibroblast inh, H69AR inhibit)
COc1cccc(CNC(=O)c2ccc3nc[nH]c3c2)c1	none
COCc1cc(=O)[nH]c2cc(NC(=O)C3CC3)c(C)cc12	none (no result: Jurkat tox 60K, HUVEC inhibit, Fibroblast inh, H69AR inhibit)
COc1cccc(-c2nn(C)c3sc(C(=O)N4CCN(c5ccccn5)CC4)cc23)c1	Pyk2 oligo antag -3.9 (no result: HUVEC inhibit, F-actin modifier, Fibroblast inh, H69AR inhibit)
CC(=O)CSc1nc2ccccc2s1	none (no result: Jurkat tox 60K)
CN1CCN(S(=O)(=O)c2ccc(Br)c3nsnc23)CC1	H69AR inhibit 2.9 (no result: Jurkat tox 60K, F-actin modifier)
Cc1ccc(O)c(-c2cc(C(F)(F)C(F)F)[nH]n2)c1	none (no result: Jurkat tox 60K)
COc1cccc2sc(Nc3nnc(-c4ccccc4Cl)o3)nc12	Jurkat tox 60K 67, HUVEC inhibit 2.4, Fibroblast inh 41, H69AR inhibit 27 (no result: F-actin modifier, Pyk2 oligo antag)
Nc1nc(-c2ccccc2)cc(C(F)(F)F)n1	none
CCOC(=O)c1nnn(-c2nonc2-n2cccc2)c1CN1CCC(C)CC1	none
FC(F)C(F)(F)C(F)(F)C(F)(F)c1cc(-c2ccccc2)n[nH]1	HUVEC inhibit 14, H69AR inhibit 30, Pyk2 oligo antag -3.4 (no result: F-actin modifier)
COc1ccc(OC)c(Nc2ncnc3c2cnn3-c2cccc(C)c2)c1	H69AR inhibit 23 (no result: Jurkat tox 60K)

Screening results deposited in PubChem by several laboratories.
